According to ChEMBL document CHEMBL1132707, “1-(N-alkylamino)-11-(N-ethylamino)-4,8-diazaundecanes: simple synthetic polyamine analogues that differentially alter tubulin polymerization” (J Med Chem, 1999):

What was measured:
Format in all cases: protein assay
Tubulin (Bos taurus) [1] = biological target: T1, Tubulin (Bos taurus) (UniProt Q6B856+Q862L2+Q862F3); test: The compound (1 mM) + spermine (1 mM) mixture was evaluated for its effect on tubulin polymerization in the absence of MAPS as rate =change in OD340/min
Method in brief: (§1)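 MAP-free purified tubulin, thawed immediately before use. Buffer A (0.1 M MES pH 6.7, 1.0 mM MgCl2, 0.5 mM EGTA), no GTP or organic solvent, with 1 mM analogue (or analogue plus 1 mM spermine), warmed to 37 °C. Started by 10-fold dilution of 10 mg/mL tubulin. OD340 followed from 30 s, equilibrium read at 10 min. At least three determinations, variation ≤10%.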

Tubulin (Bos taurus) [2] = biological target: T1, Tubulin (Bos taurus); test: The compound (1 mM) + spermine (1 mM) mixture was evaluated for its effects on tubulin polymerization in the presence of MAPS as rate =change in OD340/min
Method in brief: (§2)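 MAP-rich tubulin, thawed just before the reaction. Buffer A (0.1 M MES pH 6.7, 1.0 mM MgCl2, 0.5 mM EGTA) containing 1 mM analogue (or analogue plus 1 mM spermine), equilibrated at 37 °C. Started by 7.5-fold dilution of 7.5 mg/mL tubulin. OD340 followed from 30 s, equilibrium read at 20 min. At least three determinations, variation ≤10%.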

Tubulin (Bos taurus) [3] = biological target: T1, Tubulin (Bos taurus); test: The compound was evaluated for its effect on tubulin polymerization in the absence of MAPS as equilibrium reading (10 min reading); method in brief: as §1
Tubulin (Bos taurus) [4] = biological target: T1, Tubulin (Bos taurus); test: The compound was evaluated for its effect on tubulin polymerization in the presence of MAPS as equilibrium reading (20 min reading); method in brief: as §2
Tubulin (Bos taurus) [5] = biological target: T1, Tubulin (Bos taurus); test: The compound (1 mM) + spermine (1 mM) mixture was evaluated for its effects on tubulin polymerization in the absence of MAPS as equilibrium reading (10 min reading); method in brief: as §1
Tubulin (Bos taurus) [6] = biological target: T1, Tubulin (Bos taurus); test: The compound was evaluated for its effect on tubulin polymerization in the absence of MAPS as rate =change in OD340/min; method in brief: as §1
Tubulin (Bos taurus) [7] = biological target: T1, Tubulin (Bos taurus); test: The compound (1 mM) + spermine (1 mM) mixture was evaluated for its effects on tubulin polymerization in the presence of MAPS as equilibrium reading (20 min reading); method in brief: as §2
Tubulin (Bos taurus) [8] = biological target: T1, Tubulin (Bos taurus); test: The compound was evaluated for its effect on tubulin polymerization in the presence of MAPS as rate =change in OD340/min; method in brief: as §2

Rate (Tubulin (Bos taurus) [1])	Rate (delta OD340 min-1) (Tubulin (Bos taurus) [2])	Equilibrium OD340 (Tubulin (Bos taurus) [3])	Equilibrium OD340 (Tubulin (Bos taurus) [4])	Equilibrium OD340 (Tubulin (Bos taurus) [5])	Rate (delta OD340 min-1) (Tubulin (Bos taurus) [6])	Equilibrium OD340 (Tubulin (Bos taurus) [7])	Rate (delta OD340 min-1) (Tubulin (Bos taurus) [8])	SMILES	Rate (delta OD340 min-1) (Tubulin (Bos taurus) [1])
0.205	0.069	1.79	0.247	1.09	0.69	0.392	0.021	CCNCCCNCCCNCCCNC[C@@H](C)CC	
	0.031	0.563	0.098	1.08	0.096	0.514	0.036	CCNCCCNCCCNCCCNCC1CC1	0.131
		1.31	0.624		0.14		0.055	NCCCNCCCCNCCCN	

SMILES	Rate (Tubulin (Bos taurus) [1])	Rate (delta OD340 min-1) (Tubulin (Bos taurus) [2])	Equilibrium OD340 (Tubulin (Bos taurus) [3])	Equilibrium OD340 (Tubulin (Bos taurus) [4])	Equilibrium OD340 (Tubulin (Bos taurus) [5])	Rate (delta OD340 min-1) (Tubulin (Bos taurus) [6])	Equilibrium OD340 (Tubulin (Bos taurus) [7])	Rate (delta OD340 min-1) (Tubulin (Bos taurus) [8])	Rate (delta OD340 min-1) (Tubulin (Bos taurus) [1])
CCNCCCNCCCNCCCNCC1CCCCCC1		0.16	2.42	1.3	1.71	0.37	1.01	0.25	0.131
